Screening results deposited in PubChem BioAssay by Broad Institute.
EWS-Fli inh – EWS/Fli-driven NR0B1 reporter inhibitors, primary screen, A673 cells, NR0B1 luciferase, luminescence, MLPCN library; 350,000 compounds, 0.67% hits; inhibition, % at 12.6 µM; viability-normalised;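 active means mean inhibition of at least 50% after viability correction, with every replicate also passing that limit; inconclusive means mean reaches 50% but only one of two replicates passes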;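 further: firefly luciferase signal divided by Alamar Blue viability fluorescence both relative to DMSO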
HIV Env fusion – inhibitors of HIV-1 Env-driven cell-cell fusion, primary screen, HeLa-JRFL effector, CEM21 target cells, luciferase; inhibition, % at 12.3 µM; 360,000 compounds, 1.1% hits; AID 651610, 2012;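 active means mean replicate inhibition score of at least 50 and every replicate individually at or above 50; inconclusive means only one of the two criteria met; inactive means mean below 50 and not all replicates reaching 50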
AF4-AF9 inh – inhibitors of AF4 peptide binding to AF9, primary screen, biochemical, AlphaScreen, biotin-AF4 peptide, FLAG-AF9, single point; Protein AF-9 (Homo sapiens), P42568; inhibition, % at 10 µM; 350,000 compounds, 0.47% hits;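 active means every replicate reaching a set inhibition limit, whatever the replicate mean, cut at about 25% in these data; inconclusive means mean inhibition reaches that limit but some replicates miss it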
Target sequence (P42568 whole entry, looked up): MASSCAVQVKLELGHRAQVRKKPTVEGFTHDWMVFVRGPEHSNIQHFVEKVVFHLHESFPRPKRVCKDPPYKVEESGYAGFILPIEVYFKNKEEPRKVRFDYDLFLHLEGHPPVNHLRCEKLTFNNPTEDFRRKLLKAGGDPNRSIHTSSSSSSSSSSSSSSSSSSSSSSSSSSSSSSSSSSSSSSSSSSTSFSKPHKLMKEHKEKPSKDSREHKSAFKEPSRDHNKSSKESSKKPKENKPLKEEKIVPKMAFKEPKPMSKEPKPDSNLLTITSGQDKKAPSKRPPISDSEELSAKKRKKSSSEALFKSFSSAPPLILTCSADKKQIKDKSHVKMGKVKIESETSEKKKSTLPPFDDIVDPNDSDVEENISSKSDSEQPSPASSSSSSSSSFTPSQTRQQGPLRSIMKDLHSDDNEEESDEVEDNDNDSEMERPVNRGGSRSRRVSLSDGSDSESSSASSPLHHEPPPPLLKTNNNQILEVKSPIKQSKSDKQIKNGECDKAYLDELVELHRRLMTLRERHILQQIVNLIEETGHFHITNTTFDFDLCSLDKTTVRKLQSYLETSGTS
PAX8 inh HTS – inhibitors of PAX8-driven TPO luciferase reporter, primary screen, RMG-I cells, single concentration. AID 652154, 2013. SteadyGlo, 24 h. 360,000 compounds, 1.2% hits. inhibition, % at 12.6 µM;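 active means mean replicate inhibition at least 60% with every replicate also reaching 60%; inconclusive means only one of the two criteria is met; inactive means mean below 60% and not all replicates reaching 60%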;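 further: luciferase light reporting Pax8 driven TPO promoter activity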
FN deposit inh – inhibitors of fibronectin matrix deposition, primary screen, AH1F cells, Alexa488-fibronectin fluorescence, plate reader | AH1F fibroblasts, overnight | 350,000 compounds, 0.086% hits | inhibition, % at 12.6 µM;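 active means mean inhibition across replicates of 30% or more, regardless of how many single replicates reach that level; inconclusive means mean under 30% yet at least half of replicates reach 30%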
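Material: AH1F fibroblasts assembling fluorescent fibronectin matrix; amount: 10000 AH1F cells/well; medium: DMEM, 2% serum; reagent: Alexa488-fibronectin, 24 nM final in well; dosing: single compound dose, delivered by pin transfer; incubation: 1 h adhesion, overnight exposure; detection: fluorescence after three HBSS washes, excitation 485 nm, emission 525 nm; measure: fibronectin deposition inhibition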
N-glyco inh – increase of ERlucT glycosylation luciferase signal, primary screen, N-linked glycosylation inhibitor project, D54 ERlucT cells, luminescence, set 2; 360,000 compounds, 0.23% hits; AID 588692, 2011; reporter increase, % at 12.5 µM; D54 ERlucT glycosylation luciferase reporter, 24 h; percent of 100 nM tunicamycin response;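 active means mean luciferase reporter signal, scaled so untreated is 0 and the glycosylation-blocking control 100, at or above a set limit in every replicate; inconclusive means mean reaches the limit but not every replicate does; inactive means mean below the limit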;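 further: luciferase carries N-glycosylation sites so blocking glycosylation raises the light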
Numbers stand for hits; – = inactive; ? = inconclusive; · = not tested or not shown; ! = repeats disagree; [ ] = another dose, or the depositor's remark. The list is not random: actives were taken first. Their share in the collection is about 2.5%.

SMILES | EWS-Fli inh | HIV Env fusion | AF4-AF9 inh | PAX8 inh HTS | FN deposit inh | N-glyco inh
COc1ccc(S(=O)(=O)N(C)C[C@H]2Oc3ccc(NS(=O)(=O)c4ccccc4)cc3CC(=O)N([C@H](C)CO)C[C@H]2C)cc1 | – | – | – | – | · | ·
CCOC(=O)c1c(NC(=O)CSc2nnc(CNc3ccc(OC)cc3)n2C)sc(C)c1C | · | 27 | · | – | – | –
O=S(=O)(Nc1ccccc1)c1ccc2c(c1)CCO2 | – | – | 48 | – | – | –
CC(C)C1COS(=O)(=O)NC1CC(=O)SC(C)(C)C (stereo not given) | – | – | – | – | – | –
Cc1noc(C)c1S(=O)(=O)Nc1ccc2c(c1)CC(=O)N([C@H](C)CO)C[C@H](C)[C@@H](CN(C)Cc1ccc(Cl)c(Cl)c1)O2 | – | – | – | – | – | ·
COc1ccc(-c2ccc(C3[C@@H]4CN(Cc5cccc(OC)c5)C[C@H]3N4)cc2)cc1 (stereo not given in full) | – | · | – | – | – | ·
CCC(=O)N1CCN(c2ccc(NC(=O)c3ccc([N+](=O)[O-])o3)cc2)CC1 | 54 | – | – | 90 | – | –
COc1ccc(-c2nc(-c3ccccn3)no2)cc1 | 85.7 | 62.5 | – | 104.2 | – | –
CCC(=O)N(C)C[C@@H]1Oc2ncc(C#CC(C)(C)O)cc2C(=O)N([C@@H](C)CO)C[C@H]1C | – | – | – | · | – | ·
C[C@H]1CN([C@@H](C)CO)C(=O)c2cccc(NC(=O)Nc3ccc(F)cc3)c2O[C@H]1CN(C)Cc1ccc(Oc2ccccc2)cc1 | – | · | – | · | · | ·
COc1ccc(C(CCNCc2ccc(N(C)C)cc2)c2ccccc2)cc1 (stereo not given) | – | 69 | 50 | – | – | –
O=C1C=C(Nc2ccccc2O)c2ccccc2C1=O | – | · | – | · | · | –
O=c1[nH]c(=O)n(C2OC(CO)C(O)C(O)C2O)cc1F (stereo not given) | – | · | – | · | · | ·
Cc1ccc2nc3sc(C(=O)N4CCOCC4)c(N)c3cc2c1 | · | 73.8 | · | 82.0 | – | –
CNC[C@@H]1Oc2c(N)cccc2C(=O)N([C@@H](C)CO)C[C@@H]1C | – | 62[16.7 µM] | · | – | – | ·
CO[C@H](CN(C)S(=O)(=O)c1cccc(Cl)c1)[C@@H](C)CN([C@H](C)CO)S(=O)(=O)c1ccc(Cl)cc1 | – | – | – | – | – | ·
c1ccc(Cc2nnc(Sc3ccccc3)c3ccccc23)cc1 | – | · | – | · | · | 36.0
S=C(c1ccc(-c2ccccc2)cc1)N1CCOCC1 | – | 63 | – | – | – | –
C[C@@H]1CN([C@@H](C)CO)C(=O)c2cc(-c3ccc(C#N)cc3)cnc2O[C@H]1CN(C)C(=O)c1ccccc1 | – | – | – | · | – | ·
C[C@@H]1CCCCO[C@H](CN(C)Cc2ccc3c(c2)OCO3)[C@@H](C)CN([C@@H](C)CO)C(=O)c2cc(N(C)C)ccc2O1 | – | – | · | – | · | ·
CCN(CC)C(=O)c1ncn2c1C(=O)NC[C@@H]2C | – | 117 | – | – | – | ·
O=C(Nc1cccc(S(=O)(=O)NC2=NCCC2)c1)c1cc(-c2ccco2)nc2ccccc12 | – | – | – | – | – | –
S=C(Nc1ccc(Cl)cc1)c1nc2ccccc2s1 | · | · | · | · | · | –
O=C(NC(Nc1nc2ccc([N+](=O)[O-])cc2s1)(C(F)(F)F)C(F)(F)F)c1cccnc1 | – | 123.1 | – | 93.1 | – | –
C=C[C@@H]1c2cc(C)ccc2N(S(=O)(=O)c2ccc(C)cc2)[C@H](c2ccccc2C(F)(F)F)C1(C#N)C#N | – | 56 | – | – | – | –
SMILES | EWS-Fli inh | HIV Env fusion | AF4-AF9 inh | PAX8 inh HTS | FN deposit inh | N-glyco inh
Cn1c(N)c(C(=O)COC(=O)c2cc(S(=O)(=O)N3CCOCC3)ccc2F)c(=O)n(C)c1=O | 67.0 | · | – | – | – | 50.4
COc1ccc(N2CCc3c(C)nc4c(OC)cccc4c32)cc1 | ? | – | – | – | – | 35.4
CN(C)CC(=O)Nc1ccc2c(c1)[C@H]1C[C@@H](CC(=O)NCCc3ccccc3)O[C@H](CO)[C@H]1O2 | – | 60[16.7 µM] | – | – | · | ·
COCC(=O)Nc1ccc2c(c1)OC[C@H](C)N(C(=O)NC(C)C)C[C@@H](C)[C@H](OC)CN(C)C2=O | – | – | – | – | – | ·
CN(C)C(=O)c1ccc(-c2ccc3c(c2)[C@H]2[C@H](CCN2Cc2cncnc2)[C@H](CO)N3)cc1 | – | · | · | – | – | ·
COc1ccc2c3c([nH]c2c1)[C@H](CO)N(C(=O)Nc1ccc(F)cc1)CC31CN(C(=O)Nc2ccccc2)C1 | – | · | – | – | · | ·
CC1CCc2c(sc(NC(=O)Cn3cnc([N+](=O)[O-])n3)c2C(N)=O)C1 (stereo not given) | – | – | – | – | – | –
C[C@@H]1CN([C@H](C)CO)C(=O)c2cc(NC(=O)CCCCCC(=O)Nc3ccccc3N)ccc2O[C@@H]1CN(C)Cc1ccc(C(F)(F)F)cc1 | · | · | – | 95 | · | ·
O=C(Nc1ccc(Cl)cc1)/C(=C/c1cccc(O)c1)c1nc2ccccc2s1 | – | – | – | 98.4 | – | –
CC(C)CC#Cc1ccc2c(c1)O[C@@H](CN(C)Cc1ccccn1)[C@@H](C)CN([C@H](C)CO)S2(=O)=O | – | – | – | – | – | ·
CCCNC(=O)N1CCC2(CC1)CN(C(=O)Nc1ccc(F)cc1)[C@H](CO)c1[nH]c3cc(OC)ccc3c12 | – | · | – | · | · | ·
COCC(=O)N(C)C[C@@H]1Oc2ncc(C#CC3(O)CCCC3)cc2C(=O)N([C@H](C)CO)C[C@H]1C | – | – | – | · | – | ·
COc1cccc(C#Cc2cnc3c(c2)C(=O)N([C@@H](C)CO)C[C@@H](C)[C@@H](CN(C)C(=O)C2CC2)O3)c1 | – | – | – | · | · | ·
C[C@@H]1CN([C@@H](C)CO)C(=O)c2cc(NC(=O)CCC(F)(F)F)ccc2O[C@@H](C)CCCCO[C@@H]1CN(C)C(=O)c1ccccc1 | – | – | – | – | – | ·
C[C@@H]1CN([C@H](C)CO)C(=O)c2cc(NS(=O)(=O)c3cccs3)ccc2O[C@@H](C)CCCCO[C@H]1CN(C)Cc1ccc2c(c1)OCO2 | – | – | · | – | · | ·
